Measured values published in ChEMBL document CHEMBL4118161, “Synthesis and evaluation of novel dimethylpyridazine derivatives as hedgehog signaling pathway inhibitors” (Bioorg Med Chem, 2018).
Activity calls are given as the source filed them. No cut-off for these calls is given here.

Columns and labels:
Mus musculus [1] = species: Mus musculus; assay: Inhibition of hedgehog signaling pathway in mouse Light2 cells at 100 nM after 48 hrs by Gli-luciferase reporter gene assay relative to control; format: cell-based
How it was run: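 Single-concentration screen at 100 nM in Light II cells (NIH-3T3 with stable Gli-firefly luciferase reporter and Renilla luciferase vector), kept in DMEM/10% FBS with zeocin and G418 at 37°C, 5% CO₂. Cells treated 48 h; percent inhibition of Gli reporter from dual luciferase assay.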

[2] = Inhibition of hedgehog signaling pathway in mouse Light2 cells after 48 hrs by Gli-luciferase reporter gene assay; format: cell-based
Medulloblastoma cell [3] = assay: Anti-tumor activity against mouse Ptch+/- p53-/- medulloblastoma cells implanted in athymic nude mouse assessed as tumor growth inhibition at 20 mg/kg, po administered twice daily via gavage measured every other day during compound dosing; format: functional, organism-based
How it was run: (§1)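 Allograft from spontaneous intracranial medulloblastomas of Ptch+/-p53-/- mice, first passaged subcutaneously in athymic nude mice; 1 mm³ fragments implanted by trocar into the right flank. Oral gavage twice a day started at 150–200 mm³, in 0.5% NaCMC suspension. Caliper length and width taken every other day, V = L×W²/2. Five mice per group, means ± SEM.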

Medulloblastoma cell [4] = assay: Anti-tumor activity against mouse Ptch+/- p53-/- medulloblastoma cells implanted in athymic nude mouse assessed as tumor growth inhibition at 10 to 20 mg/kg, po administered twice daily via gavage measured every other day during compound dosing; format: functional, organism-based; how it was run: as §1
Mus musculus [5] = assay: Toxicity in athymic nude mouse implanted with mouse Ptch+/- p53-/- medulloblastoma cells assessed as body weight loss at 10 to 20 mg/kg, po administered twice daily via gavage measured every other day during compound dosing; format: organism-based; details: in vivo
How it was run: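 Nude mice bearing subcutaneous right-flank Ptch+/-p53-/- medulloblastoma fragment allografts, dosed by oral gavage twice daily (vehicle 0.5% NaCMC suspension) once tumors reached 150–200 mm³. Body weights recorded alongside caliper tumor measurements taken every other day; five animals per group.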

SMILES | IC50 [2] | inhibition (Mus musculus [1]) | TGI (Medulloblastoma cell [3]) | TGI (Medulloblastoma cell [4]) | Activity (Mus musculus [5])
Cc1c(-c2ccnn2C)nnc(N2CCC(NC(=O)c3cccc(F)c3)CC2)c1C | > 100 nM | 82.1% |  |  | 
Cc1c(-c2ccnn2C)nnc(N2CCC(Nc3cnc(C(C)(C)O)cn3)CC2)c1C | > 100 nM | 10.8% |  |  | 
Cc1c(-c2ccnn2C)nnc(N2CCC(Nc3ccc(C(C)(C)O)cn3)CC2)c1C | > 100 nM | 31.8% |  |  | 
CS(=O)(=O)c1ccc(C(=O)Nc2ccc(Cl)c(-c3ccccn3)c2)c(Cl)c1 [VISMODEGIB] | 2.46 nM | 108% | Active |  | 
CN(C(=O)c1ccc(F)cc1C(F)(F)F)C1CCN(c2nnc(-c3ccnn3C)c3ccccc23)CC1 [TALADEGIB] | 2.26 nM | 95% |  |  | 
Cc1c(-c2ccnn2C)nnc(N2CCC(NC(=O)Nc3ccccc3)CC2)c1C | > 100 nM | 26.2% |  |  | 
Cc1c(-c2ccnn2C)nnc(N2CCC(NC(=O)NC3CCCC3)CC2)c1C | > 100 nM | 24.4% |  |  | 
Cc1c(-c2ccnn2C)nnc(N2CCN(C(=O)c3ccc(F)cc3C(F)(F)F)CC2)c1C | > 100 nM | -6.57% |  |  | 
Cc1c(-c2ccnn2C)nnc(N2CCC(NC(=O)Oc3ccccc3)CC2)c1C | > 100 nM | 41.2% |  |  | 
Cc1c(-c2ccnn2C)nnc(N2CCC(Nc3ccc(C(C)(C)O)nn3)CC2)c1C | > 100 nM | 20.6% |  |  | 
Cc1c(-c2ccnn2C)nnc(N2CCC(NC(=O)NC3CCCCCC3)CC2)c1C | > 100 nM | 45.7% |  |  | 
Cc1c(-c2ccnn2C)nnc(N2CCC(NC(=O)OC3CCCCC3)CC2)c1C | > 100 nM | 26.6% |  |  | 
Cc1c(-c2ccnn2C)nnc(N2CCC(NC(=O)Nc3cccnc3)CC2)c1C | > 100 nM | 3.47% |  |  | 
Cc1c(-c2ccnn2C)nnc(N2CCC(Nc3cnc(S(C)(=O)=O)cn3)CC2)c1C | > 100 nM | 23.8% |  |  | 

Second part, led by results:

IC50 [2] | SMILES | inhibition (Mus musculus [1]) | TGI (Medulloblastoma cell [3]) | TGI (Medulloblastoma cell [4]) | Activity (Mus musculus [5])
43.2 nM | Cc1c(-c2ccncc2)nnc(N2CCC(NC(=O)c3ccc(F)cc3C(F)(F)F)CC2)c1C | 76% |  |  | 
32.8 nM | Cc1c(-c2ccnn2C)nnc(N2CCC(NC(=O)c3ccccc3C(F)(F)F)CC2)c1C | 79.7% |  |  | 
61.5 nM | Cc1c(-c2ccnn2C)nnc(N2CCC(NC(=O)c3cc(F)ccc3C(F)(F)F)CC2)c1C | 82% |  |  | 
2.33 nM | Cc1c(-c2ccnn2C)nnc(N2CCC(NC(=O)c3ccc(F)cc3C(F)(F)F)CC2)c1C | 89.5% |  | Active | Non-Toxic
12.2 nM | Cc1ccc(-c2nnc(N3CCC(NC(=O)c4ccc(F)cc4C(F)(F)F)CC3)c(C)c2C)cc1 | 101% |  |  | 
7.02 nM | Cc1c(-c2ccccc2Cl)nnc(N2CCC(NC(=O)c3ccc(F)cc3C(F)(F)F)CC2)c1C | 106% |  |  | 
32.5 nM | Cc1c(-c2ccnn2C)nnc(N2CCC(NC(=O)c3ccc(Sc4ccccc4)cc3C(F)(F)F)CC2)c1C | 82.8% |  |  | 
36.5 nM | Cc1c(-c2ccnn2C)nnc(N2CCC(NC(=O)c3ccc(Oc4ccccc4)cc3C(F)(F)F)CC2)c1C | 78.9% |  |  | 
43.8 nM | Cc1c(-c2ccc(Cl)cc2)nnc(N2CCC(NC(=O)c3ccc(F)cc3C(F)(F)F)CC2)c1C | 85% |  |  | 
22 nM | COc1ccc(-c2nnc(N3CCC(NC(=O)c4ccc(F)cc4C(F)(F)F)CC3)c(C)c2C)cc1 | 74.5% |  |  | 
25.5 nM | Cc1c(-c2ccccc2)nnc(N2CCC(NC(=O)c3ccc(F)cc3C(F)(F)F)CC2)c1C | 90.2% |  |  | 
8.5 nM | Cc1c(-c2ccc(C#N)cc2)nnc(N2CCC(NC(=O)c3ccc(F)cc3C(F)(F)F)CC2)c1C | 111% |  |  | 
30 nM | Cc1c(-c2ccnn2C)nnc(N2CCC(N(C)C(=O)c3ccc(F)cc3C(F)(F)F)CC2)c1C | 60.9% |  |  | 
36.4 nM | Cc1c(-c2ccnn2C)nnc(N2CC[C@@H](NC(=O)c3ccc(F)cc3C(F)(F)F)C2)c1C | 54.1% |  |  | 
42.9 nM | Cc1c(-c2ccnn2C)nnc(N2CCC(NC(=O)c3c(F)cccc3C(F)(F)F)CC2)c1C | 79.8% |  |  | 
25.1 nM | Cc1c(-c2ccnn2C)nnc(N2CCC(NC(=O)c3ccc(Cl)cc3C(F)(F)F)CC2)c1C |  |  |  | 
16.6 nM | Cc1c(-c2ccnn2C)nnc(N2CCC(NC(=O)c3ccc(Oc4ccccc4F)cc3C(F)(F)F)CC2)c1C | 91.5% |  |  | 
